Data as given in article PMC11409854 (Chemical Science, 2024).
≈ marks a conversion by molar mass, not a printed value. Where “and” joins values, the source holds several entries; their conditions need not be identical. Equal entries are not always repeated.

Columns and labels:
[1] = system: clinical isolates of NDM producing K. pneumoniae and E. coli; assay: Checkerboard assay, summary over NDM-producing isolates; assay type: cell-based; conditions: for fold decrease in the MIC value: with 16 μg mL^−1 VanNHdipi (7 μM); for fold reduction of the MIC value: with 32 μg mL^−1 VanNHdipi (14 μM), all strains
How it was run: (§1)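 Carbapenem (meropenem or doripenem) MICs were determined in μg mL−1 against NDM-producing K. pneumoniae and E. coli isolates. Each was tested alone and in the presence of fixed test compound at 16 μg mL−1 (7 μM) or 32 μg mL−1 (14 μM). Fold change is the MIC with compound relative to carbapenem alone.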

[2] = system: E. coli EN5141 (NDM-1, OXA-1); assay: MIC / checkerboard assay, E. coli EN5141; assay type: cell-based; conditions: carbapenem alone
How it was run: as §1

[3] = system: K. pneumoniae BAA2146 (NDM-1); assay: MIC / checkerboard assay, K. pneumoniae BAA2146; assay type: cell-based; conditions: carbapenem alone
How it was run: as §1

[4] = system: K. pneumoniae EN5136 (NDM-1, OXA-1, SHV); assay: MIC / checkerboard assay, K. pneumoniae EN5136; assay type: cell-based; conditions: carbapenem alone
How it was run: as §1

[5] = system: K. pneumoniae R3934 (NDM-1); assay: MIC / checkerboard assay, K. pneumoniae R3934; assay type: cell-based; conditions: carbapenem alone
How it was run: as §1

[6] = system: K. pneumoniae R3934; assay: Time-kill kinetics of carbapenem combinations; assay type: cell-based; conditions: carbapenem alone (meropenem 8 μg mL^−1, doripenem 2 μg mL^−1)
How it was run: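 K. pneumoniae R3934 (NDM-1) was exposed to meropenem (4 or 8 μg mL−1) or doripenem (0.5 or 1 μg mL−1) with the test compound at 32 μg mL−1. Controls were untreated cultures and carbapenem alone (meropenem 8, doripenem 2 μg mL−1). Viable counts (Log CFU mL−1) were taken at 2, 4, 6 and 24 h; <50 CFU mL−1 was flagged.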

[7] = biological target: NDM-1 (Klebsiella pneumoniae, UniProt C7C422); assay: MBL inhibition, nitrocefin absorbance assay, NDM-1; assay type: biochemical
Sequence of NDM-1 (C7C422 29-270, looked up): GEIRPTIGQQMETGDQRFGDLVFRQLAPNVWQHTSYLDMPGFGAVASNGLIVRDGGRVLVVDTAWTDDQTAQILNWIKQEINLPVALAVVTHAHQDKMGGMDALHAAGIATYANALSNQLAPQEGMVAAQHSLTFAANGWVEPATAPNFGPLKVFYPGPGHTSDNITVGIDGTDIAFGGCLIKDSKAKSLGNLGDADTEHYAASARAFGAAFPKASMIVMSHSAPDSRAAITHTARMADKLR
How it was run: (§2)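 Absorbance inhibition assay for purified metallo-β-lactamases from a seven-enzyme panel. Nitrocefin served as substrate; enzyme hydrolysis of its β-lactam ring shifts the absorption spectrum, which is monitored by absorbance. IC50 was determined for the test compound.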

[8] = biological target: IMP-1 (Serratia marcescens, UniProt P52699); assay: MBL inhibition, nitrocefin absorbance assay, IMP-1; assay type: biochemical
Sequence of IMP-1 (P52699 19-246, looked up, species assumed): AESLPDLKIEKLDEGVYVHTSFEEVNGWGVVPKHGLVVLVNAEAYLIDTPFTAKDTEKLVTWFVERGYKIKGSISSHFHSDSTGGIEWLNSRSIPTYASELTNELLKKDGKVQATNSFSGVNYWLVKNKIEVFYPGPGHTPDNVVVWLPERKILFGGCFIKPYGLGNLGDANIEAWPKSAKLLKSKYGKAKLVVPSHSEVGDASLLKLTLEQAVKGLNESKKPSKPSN
How it was run: as §2

[9] = system: VIM-1 and IMP-1; conditions: cited from earlier work
[10] = system: NDM-1 and VIM-2; conditions: cited from earlier work
[11] = system: B. subtilis 168; assay: Physiologically effective concentration; assay type: cell-based, Bacillus subtilis
How it was run: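 B. subtilis 168 was grown to mid-log phase (OD500 0.35) and then given different concentrations of the test compound or vancomycin. The acute effect on growth was followed by optical density. The PEC is the concentration at which growth continues at a reduced rate, expressed as a multiple of the MIC.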

[12] = system: MRSA; assay: Time-kill kinetics against exponential phase MRSA; assay type: cell-based, S. aureus; conditions: at MIC (vancomycin: same across concentrations)
How it was run: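 Exponential-phase MRSA was exposed to the test compound or vancomycin at the MIC and higher multiples. Viable counts (Log CFU mL−1) were followed over time up to 24 h.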

[13] = system: GFP-MinD in B. subtilis 1981; assay: GFP-MinD localization; assay type: cell-based, Bacillus subtilis; conditions: at PEC (vancomycin 0.4 μM, VanNHdipi 0.16 μM)
[14] = system: MRSA, methicillin-resistant S. aureus (ATCC 33591); assay: MIC determination; assay type: cell-based; conditions: Staphylococcus aureus, ATCC33591|MRSA
[15] = D-Ala-D-Lac versus D-Ala-D-Ala; cited from earlier work
[16] = system: B. subtilis 168 newly synthesized cytosolic proteins; assay: 2D gel-based proteome analysis with [35S]-methionine pulse labeling; assay type: cell-based, Bacillus subtilis; conditions: 10 min
How it was run: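 B. subtilis 168 cultures grown to OD500 0.35 were exposed for 10 min to the test compound or vancomycin at the physiologically effective concentration. Newly synthesised cytosolic proteins were pulse-labelled with [35S]-methionine, separated by 2D gel electrophoresis and compared with untreated cells by false-colour overlay (treated red, control green). Proteins were identified by LC-MS; regulation factor is the treated/control ratio.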

[17] = system: MRSA; assay: Antagonization assay with N,N'-diacetyl-L-Lys-D-Ala-D-Ala; assay type: cell-based, S. aureus; conditions: Staphylococcus aureus, read-out: MIC in the presence of KAA
How it was run: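 Test compound or vancomycin was pre-incubated with N,N'-diacetyl-L-Lys-D-Ala-D-Ala (KAA) before being added to the MRSA suspension for MIC determination. MIC in the presence of KAA was compared with that without KAA.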

[18] = system: MRSA ATCC 33591 biofilms; assay: Activity against mature biofilms of MRSA; assay type: cell-based, S. aureus; conditions: 20 μM, 24 h
[19] = system: B. subtilis 168; assay: Cell wall biosynthesis inhibition assay; assay type: cell-based, Bacillus subtilis; conditions: at PEC (vancomycin 0.4 μM, VanNHdipi 0.16 μM)
[20] = system: vancomycin-resistant strains (VRSA and VRE); assay: MIC across the panel of vancomycin-resistant strains; assay type: cell-based, Staphylococci and Enterococci; conditions: Staphylococcus aureus
[21] = system: B. subtilis; assay: MIC determination against B. subtilis; assay type: cell-based; conditions: Bacillus subtilis

**Q.** For `C[C@@H](O)[C@H]1C(=O)N2C(C(=O)O)=C(S[C@@H]3CN[C@H](CNS(N)(=O)=O)C3)[C@H](C)[C@H]12` [Doripenem], which MIC [1] is on record?
**A.** 0.06 to 4 µg/mL

**Q.** And the “fold decrease in the MIC value” ([1]; NDM producing K. pneumoniae and E. coli)?
**A.** 4-16 fold

**Q.** And the “fold reduction of the MIC value” [1]?
**A.** 16–32 fold

**Q.** What about the MIC of carbapenem [2] of the same compound?
**A.** 8 µg/mL

**Q.** And the MIC of carbapenem [3]?
**A.** 16 µg/mL

**Q.** And the MIC of carbapenem [4]?
**A.** 8 µg/mL

**Q.** What about the MIC of carbapenem [5] of the same compound?
**A.** 16 µg/mL

**Q.** And the growth inhibition [6]?
**A.** no growth inhibition

**Q.** Which IC50 [7] does the source give for `c1ccc(CNCc2ccccn2)nc1` [BPYA, bis(pyridin-2-ylmethyl)amine] here?
**A.** 1200 nM

**Q.** And the IC50 [8]?
**A.** > 40000 nM

**Q.** With `C[C@@H](O)[C@H]1C(=O)N2C(C(=O)O)=C(S[C@@H]3CN[C@H](C(=O)N(C)C)C3)[C@H](C)[C@H]12` [Meropenem] as the compound, how does the MIC [1] read?
**A.** 0.06 to 4 µg/mL

**Q.** And the “fold decrease in the MIC value” ([1]; NDM-1 expressing K. pneumoniae strains)?
**A.** 2-8 fold

**Q.** What about the “fold reduction of the MIC value” [1] of the same compound?
**A.** 16–32 fold

**Q.** What about the MIC of carbapenem [2] of the same compound?
**A.** 2 µg/mL

**Q.** What about the MIC of carbapenem [3] of the same compound?
**A.** 8 µg/mL

**Q.** And the MIC of carbapenem [4]?
**A.** 8 µg/mL

**Q.** What about the MIC of carbapenem [5] of the same compound?
**A.** 64 µg/mL

**Q.** And the growth inhibition [6]?
**A.** did not show any growth inhibition

**Q.** For `O=C(O)c1ncsc1NS(=O)(=O)c1cccnc1` [ANT431], which “fold less active than against NDM-1 and VIM-2” value [9] is on record?
**A.** at least 20 fold

**Q.** What about the inhibitory activity [10] of the same compound?
**A.** sub-micromolar

**Q.** Which results are given for `CN[C@H](CC(C)C)C(=O)N[C@H]1C(=O)N[C@@H](CC(N)=O)C(=O)N[C@H]2C(=O)N[C@H]3C(=O)N[C@H](C(=O)N[C@H](C(=O)O)c4cc(O)cc(O)c4-c4cc3ccc4O)[C@H](O)c3ccc(c(Cl)c3)Oc3cc2cc(c3O[C@@H]2O[C@H](CO)[C@@H](O)[C@H](O)[C@H]2O[C@H]2C[C@](C)(N)[C@H](O)[C@H](C)O2)Oc2ccc(cc2Cl)[C@H]1O` [Vancomycin]?
**A.** PEC as multiple of MIC ([11]; added at OD500 0.35): 2 × MIC; physiologically effective concentration (PEC), growth retardation ([11]; added at OD500 0.35 (mid-log phase)): 0.4 μM; time to complete eradication [12]: 24 h; MinD delocalization [13]: did not elicit any MinD protein delocalization; MIC [14]: 0.6 µM (≈ 0.87 µg/mL); fold reduction in binding affinity [15]: 1000 fold; Regulation factor (treated/control), CysC ([16]; at PEC (vancomycin 0.4 μM, VanNHdipi 0.16 μM)): 2.3 ± 0.1; Regulation factor (treated/control), GsaB ([16]; at PEC): 2.8 ± 0.4; Regulation factor (treated/control), Hom ([16]; at PEC): 5.0 ± 3.8; Regulation factor (treated/control), LysA ([16]; at PEC): 2.7 ± 0.3; Regulation factor (treated/control), MtnE ([16]; at PEC): 2.4 ± 0.3; Regulation factor (treated/control), MurF ([16]; at PEC): 4.1 ± 1.6; Regulation factor (treated/control), NfrA ([16]; at PEC): 3.3 ± 0.2; Regulation factor (treated/control), RpsB ([16]; at PEC): 2.7 ± 0.3; Regulation factor (treated/control), SdhA ([16]; at PEC): 3.3 ± 1; Regulation factor (treated/control), ThiG ([16]; at PEC): 2.5 ± 0.1; Regulation factor (treated/control), Udk ([16]; at PEC): 3.1 ± 0.5; Regulation factor (treated/control), YceC ([16]; at PEC): 3.7 ± 0.9; Regulation factor (treated/control), YoxD ([16]; at PEC): 2.9 ± 0.1; Regulation factor (treated/control), YpuA ([16]; at PEC): 4.4 ± 0.3; Regulation factor (treated/control), YqiG ([16]; at PEC): 5.2 ± 1.3; Regulation factor (treated/control), YtrB ([16]; at PEC): 4.8 ± 0.5; Regulation factor (treated/control), YtrE.2 ([16]; at PEC): 18.2 ± 8.98; MIC [17]: > 30 µM; reduction in cell viability within the biofilms [18]: minimal activity; inhibition of cell wall biosynthesis (bubbles on cell surface) [19]: Bubble-like formations were observed; MIC [20]: > 346 µM and > 512 µg/mL; MIC [21]: 0.2 µM (≈ 0.29 µg/mL)
